Assay [1] deals with T1, Stromelysin-1 (Homo sapiens, UniProt P08254). Kind of assay: Inhibition of human matrix metalloprotease-3 (inactive). The procedure, abridged: (§1)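 Fluorogenic peptide cleavage assay with substrate Mca-Pro-Leu-Gly-Leu-Dpa-Ala-Arg-NH2. The enzyme was truncated recombinant MMP-3 lacking the PEX and pro domains, used instead of activated pro-MMP-3 because activation of the proenzyme was not reproducible.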

The target of assay [2] is T2, 72 kDa type IV collagenase (Homo sapiens, UniProt P08253). Kind of assay: Inhibition of human matrix metalloprotease-2 (inactive). The procedure, abridged:
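Fluorogenic peptide cleavage assay with substrate Mca-Pro-Leu-Gly-Leu-Dpa-Ala-Arg-NH2. The enzyme was recombinant pro-MMP-2 activated with APMA.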

Assay [3] concerns the target T1, Stromelysin-1. The assay is described as follows: Inhibition of human matrix metalloprotease-3. The procedure, abridged: as §1
For assay [4], the target named is T2, 72 kDa type IV collagenase. Kind of assay: Inhibition of human matrix metalloprotease-2.
The target in assay [5] is Matrix metalloproteinase (2 and 3) (Homo sapiens) (UniProt P08254+P08253). Kind of assay: Selectivity ratio for Matrix metalloprotease-2 over Matrix metalloprotease-3 (IC50). In kind it is protein assay.
Sequence of Matrix metalloproteinase (2 and 3) (Homo sapiens) (P08253 whole entry, looked up): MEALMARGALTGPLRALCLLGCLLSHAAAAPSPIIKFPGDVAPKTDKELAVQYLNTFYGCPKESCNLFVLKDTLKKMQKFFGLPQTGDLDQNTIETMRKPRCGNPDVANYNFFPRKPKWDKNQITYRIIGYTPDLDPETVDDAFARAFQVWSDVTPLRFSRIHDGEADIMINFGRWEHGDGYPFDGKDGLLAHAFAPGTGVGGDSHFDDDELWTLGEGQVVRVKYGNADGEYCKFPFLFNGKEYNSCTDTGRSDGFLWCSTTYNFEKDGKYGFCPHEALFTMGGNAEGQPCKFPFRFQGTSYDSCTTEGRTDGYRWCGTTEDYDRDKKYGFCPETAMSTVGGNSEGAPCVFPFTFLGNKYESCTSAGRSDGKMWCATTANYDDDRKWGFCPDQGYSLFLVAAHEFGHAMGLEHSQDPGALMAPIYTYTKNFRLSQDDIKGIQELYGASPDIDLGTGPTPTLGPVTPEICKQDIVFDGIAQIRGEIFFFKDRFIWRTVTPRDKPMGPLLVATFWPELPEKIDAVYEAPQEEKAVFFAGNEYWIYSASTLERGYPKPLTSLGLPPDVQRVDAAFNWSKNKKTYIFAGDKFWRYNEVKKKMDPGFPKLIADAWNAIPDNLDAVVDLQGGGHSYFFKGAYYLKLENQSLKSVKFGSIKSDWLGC
Sequence of Matrix metalloproteinase (2 and 3) (Homo sapiens) (P08254 whole entry, looked up): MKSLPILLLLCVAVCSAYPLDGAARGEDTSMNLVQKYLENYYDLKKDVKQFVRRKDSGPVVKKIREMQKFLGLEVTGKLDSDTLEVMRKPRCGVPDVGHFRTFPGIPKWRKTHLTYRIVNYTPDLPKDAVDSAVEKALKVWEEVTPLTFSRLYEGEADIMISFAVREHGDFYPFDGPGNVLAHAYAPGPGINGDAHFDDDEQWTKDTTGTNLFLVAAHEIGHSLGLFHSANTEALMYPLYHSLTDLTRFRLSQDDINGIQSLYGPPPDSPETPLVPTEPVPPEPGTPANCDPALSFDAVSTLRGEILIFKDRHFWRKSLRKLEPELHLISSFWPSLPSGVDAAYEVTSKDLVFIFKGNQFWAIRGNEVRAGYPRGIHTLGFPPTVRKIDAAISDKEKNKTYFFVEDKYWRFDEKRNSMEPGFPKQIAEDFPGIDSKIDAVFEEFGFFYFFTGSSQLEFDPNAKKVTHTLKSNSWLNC

This is an account of results in ChEMBL document CHEMBL1145729, “MMPs inhibitors: new succinylhydroxamates with selective inhibition of MMP-2 over MMP-3” (Bioorg Med Chem Lett, 2003).

Where “and” joins values, the source holds several entries; their conditions need not be identical. Equal entries are not always repeated.

T2 sequence (P08253 whole entry): as the sequence (P08253 whole entry, looked up) above
T1 sequence (P08254 whole entry, the tested form may be a part): as the sequence (P08254 whole entry, looked up) above

For `CNC(=O)[C@H](Cc1c[nH]c2ccccc12)NC(=O)/C(=C/C(C)C)CC(=O)OC`, the half-maximal inhibitory concentration (IC50) result (at Stromelysin-1 [1]; in assay [2]) was “Not Active” in each case.
Consider `CNC(=O)[C@H](Cc1c[nH]c2ccccc12)NC(=O)/C(=C/C(C)C)CC(=O)NO` [listing 1 of 3 here], for which the values for the IC50 (at Stromelysin-1 [3]; in assay [4]) were 179 nM and 1.3 nM, respectively.
In the case of `CNC(=O)[C@H](Cc1c[nH]c2ccccc12)NC(=O)/C(=C/C(C)C)CC(=O)NO` [listing 2 of 3 here], the values for the 50% inhibitory concentration (IC50) (against Stromelysin-1 [3]; in assay [4]) were 910 nM and 19.6 nM, respectively.
Regarding `CNC(=O)[C@H](Cc1c[nH]c2ccccc12)NC(=O)[C@@H](CC(=O)NO)CC(C)C` [ILOMASTAT], half-maximal inhibition at Stromelysin-1 [3] (IC50) was put at 0.191 nM.
For `CNC(=O)[C@H](Cc1c[nH]c2ccccc12)NC(=O)/C(=C/C(C)C)CC(=O)NO` [listing 3 of 3 here], in assay [5], the Selectivity was 138 and 46.
Turning to `CCOC(=O)[C@H](Cc1c[nH]c2ccccc12)NC(=O)/C(=C/C(C)C)CC(=O)NO`, in assay [5], the Selectivity was found to be 392. Moreover, the IC50 against Stromelysin-1 [3] came out at 2340 nM; in assay [4] it was 5.97 nM.
For the compound `CNC(=O)C(Cc1c(CCN(C)C)[nH]c2ccccc12)NC(=O)/C(=C/C(C)C)CC(=O)NO` (centres undefined), the Selectivity in assay [5] is 116. The IC50 on Stromelysin-1 [3] was determined as 665 nM; in assay [4], 5.73 nM.

As usually defined, the IC50 is the concentration that inhibits the measured activity by half.
